Results published in ChEMBL document CHEMBL3621200, “Toward the discovery of dual HCMV-VZV inhibitors: Synthesis, structure activity relationship analysis, and cytotoxicity studies of long chained 2-uracil-3-yl-N-(4-phenoxyphenyl)acetamides” (Bioorg Med Chem, 2015).
Activity calls are given as the source filed them. The rule behind the calls is not given here.

tested on: Coxsackievirus B4; assay: Antiviral activity against Human coxsackievirus B4; format: functional, organism-based; details: not given

| SMILES | inhibition |
| --- | --- |
| O=C(Cn1c(=O)ccn(CCCCCCCCOc2ccc(Br)cc2)c1=O)Nc1ccc(Oc2ccccc2)cc1 | inactive |
| O=C(Cn1c(=O)ccn(CCCCCOc2cccc(Br)c2)c1=O)Nc1ccc(Oc2ccccc2)cc1 | inactive |
| O=C(Cn1c(=O)ccn(CCCCCOc2ccccc2)c1=O)Nc1ccc(Oc2ccccc2)cc1 | inactive |

tested on: Punta Toro virus; assay: Antiviral activity against Punta Toro virus; format: functional, organism-based; details: not given

| SMILES | inhibition |
| --- | --- |
| O=C(Cn1c(=O)ccn(CCCCCCCCOc2ccc(Br)cc2)c1=O)Nc1ccc(Oc2ccccc2)cc1 | inactive |
| O=C(Cn1c(=O)ccn(CCCCCOc2cccc(Br)c2)c1=O)Nc1ccc(Oc2ccccc2)cc1 | inactive |
| O=C(Cn1c(=O)ccn(CCCCCOc2ccccc2)c1=O)Nc1ccc(Oc2ccccc2)cc1 | inactive |

tested on: HEL; assay: Cytotoxicity against human cytomegalovirus infected HEL cells assessed as cell growth inhibition incubated for 3 days by coulter counter method; format: cell-based; details: 72 h
Outline: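 HEL cells were seeded at 5 × 10^3 cells/well and left to adhere and proliferate for 24 h, then compound-containing medium was added. After 3 days at 37 °C, cells were counted with a Coulter counter.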

| SMILES | CC50 [µM] |
| --- | --- |
| O=C(Cn1c(=O)ccn(CCCCCOc2cccc(Br)c2)c1=O)Nc1ccc(Oc2ccccc2)cc1 | 6.3 |
| O=C(Cn1c(=O)ccn(CCCCCOc2ccccc2)c1=O)Nc1ccc(Oc2ccccc2)cc1 | 5.4 |

tested on: Sindbis virus; assay: Antiviral activity against Sindbis virus; format: functional, organism-based; details: not given

| SMILES | inhibition |
| --- | --- |
| O=C(Cn1c(=O)ccn(CCCCCCCCOc2ccc(Br)cc2)c1=O)Nc1ccc(Oc2ccccc2)cc1 | inactive |
| O=C(Cn1c(=O)ccn(CCCCCOc2cccc(Br)c2)c1=O)Nc1ccc(Oc2ccccc2)cc1 | inactive |
| O=C(Cn1c(=O)ccn(CCCCCOc2ccccc2)c1=O)Nc1ccc(Oc2ccccc2)cc1 | inactive |

tested on: not listed separately; assay: Cytotoxicity against human cytomegalovirus infected HEL cells assessed as alteration of cell morphology incubated for 3 days by microscopy; format: cell-based; details: HEL cells infected with human cytomegalovirus
Outline: (§1)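 Cytotoxicity was given as the minimum cytotoxic concentration (MCC): the compound concentration causing a microscopically detectable change in HEL cell morphology.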

| SMILES | MCC at 72 h [µM] |
| --- | --- |
| O=C(Cn1c(=O)ccn(CCCCCCCCOc2ccc(Br)cc2)c1=O)Nc1ccc(Oc2ccccc2)cc1 | ≥ 0.16 |
| O=C(Cn1c(=O)ccn(CCCCCOc2cccc(Br)c2)c1=O)Nc1ccc(Oc2ccccc2)cc1 | ≥ 100 |
| O=C(Cn1c(=O)ccn(CCCCCOc2ccccc2)c1=O)Nc1ccc(Oc2ccccc2)cc1 | ≥ 20 |

tested on: Influenza B virus; assay: Antiviral activity against Influenza B virus; format: functional, organism-based; details: not given
Outline: (§2)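 Confluent cell monolayers (HEL, Vero, HeLa or MDCK) in 96-well plates were infected with 100 CCID50 of virus in the presence of varying compound concentrations. Cytopathicity was scored once it reached completion in untreated infected controls.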

| SMILES | inhibition |
| --- | --- |
| O=C(Cn1c(=O)ccn(CCCCCCCCOc2ccc(Br)cc2)c1=O)Nc1ccc(Oc2ccccc2)cc1 | inactive |
| O=C(Cn1c(=O)ccn(CCCCCOc2cccc(Br)c2)c1=O)Nc1ccc(Oc2ccccc2)cc1 | inactive |
| O=C(Cn1c(=O)ccn(CCCCCOc2ccccc2)c1=O)Nc1ccc(Oc2ccccc2)cc1 | inactive |

tested on: Feline coronavirus; assay: Antiviral activity against Feline coronavirus; format: functional, organism-based; details: not given

| SMILES | inhibition |
| --- | --- |
| O=C(Cn1c(=O)ccn(CCCCCCCCOc2ccc(Br)cc2)c1=O)Nc1ccc(Oc2ccccc2)cc1 | inactive |
| O=C(Cn1c(=O)ccn(CCCCCOc2cccc(Br)c2)c1=O)Nc1ccc(Oc2ccccc2)cc1 | inactive |
| O=C(Cn1c(=O)ccn(CCCCCOc2ccccc2)c1=O)Nc1ccc(Oc2ccccc2)cc1 | inactive |

tested on: Human respirovirus 3; assay: Antiviral activity against Parainfluenza 3 virus; format: functional, organism-based; details: not given

| SMILES | inhibition |
| --- | --- |
| O=C(Cn1c(=O)ccn(CCCCCCCCOc2ccc(Br)cc2)c1=O)Nc1ccc(Oc2ccccc2)cc1 | inactive |
| O=C(Cn1c(=O)ccn(CCCCCOc2cccc(Br)c2)c1=O)Nc1ccc(Oc2ccccc2)cc1 | inactive |
| O=C(Cn1c(=O)ccn(CCCCCOc2ccccc2)c1=O)Nc1ccc(Oc2ccccc2)cc1 | inactive |

tested on: HEL; assay: Cytotoxicity against Varicella zoster virus infected HEL cells assessed as cell growth inhibition incubated for 3 days by coulter counter method; details: human, 72 h

| SMILES | CC50 [µM] |
| --- | --- |
| O=C(Cn1c(=O)ccn(CCCCCCCCOc2ccc(Br)cc2)c1=O)Nc1ccc(Oc2ccccc2)cc1 | 11.7 |
| O=c1[nH]c(=O)n([C@H]2C[C@H](O)[C@@H](CO)O2)cc1/C=C/Br [BRIVUDINE] | ≥ 79.3 |

tested on: Vesicular stomatitis virus; assay: Antiviral activity against Vesicular stomatitis virus; format: functional, organism-based; details: not given; outline: as §2

| SMILES | inhibition |
| --- | --- |
| O=C(Cn1c(=O)ccn(CCCCCCCCOc2ccc(Br)cc2)c1=O)Nc1ccc(Oc2ccccc2)cc1 | inactive |
| O=C(Cn1c(=O)ccn(CCCCCOc2cccc(Br)c2)c1=O)Nc1ccc(Oc2ccccc2)cc1 | inactive |
| O=C(Cn1c(=O)ccn(CCCCCOc2ccccc2)c1=O)Nc1ccc(Oc2ccccc2)cc1 | inactive |

tested on: not listed separately; assay: Cytotoxicity against Varicella zoster virus infected HEL cells assessed as alteration of cell morphology incubated for 3 days by microscopy; format: cell-based; details: human, HEL cells infected with Varicella zoster virus; outline: as §1

| SMILES | MCC at 72 h [µM] |
| --- | --- |
| O=C(Cn1c(=O)ccn(CCCCCCCCOc2ccc(Br)cc2)c1=O)Nc1ccc(Oc2ccccc2)cc1 | 0.8 |
| O=c1[nH]c(=O)n([C@H]2C[C@H](O)[C@@H](CO)O2)cc1/C=C/Br [BRIVUDINE] | > 300 |
| O=C(Cn1c(=O)ccn(CCCCCOc2cccc(Br)c2)c1=O)Nc1ccc(Oc2ccccc2)cc1 | > 100 |
| O=C(Cn1c(=O)ccn(CCCCCOc2ccccc2)c1=O)Nc1ccc(Oc2ccccc2)cc1 | > 100 |

tested on: Mammalian orthoreovirus 1; assay: Antiviral activity against Reovirus 1; format: functional; details: not given

| SMILES | inhibition |
| --- | --- |
| O=C(Cn1c(=O)ccn(CCCCCCCCOc2ccc(Br)cc2)c1=O)Nc1ccc(Oc2ccccc2)cc1 | inactive |
| O=C(Cn1c(=O)ccn(CCCCCOc2cccc(Br)c2)c1=O)Nc1ccc(Oc2ccccc2)cc1 | inactive |
| O=C(Cn1c(=O)ccn(CCCCCOc2ccccc2)c1=O)Nc1ccc(Oc2ccccc2)cc1 | inactive |

tested on: Human herpesvirus 2 strain G; assay: Antiviral activity against HSV2 G Lyons; format: functional, organism-based; details: not given

| SMILES | inhibition |
| --- | --- |
| O=C(Cn1c(=O)ccn(CCCCCCCCOc2ccc(Br)cc2)c1=O)Nc1ccc(Oc2ccccc2)cc1 | inactive |
| O=C(Cn1c(=O)ccn(CCCCCOc2cccc(Br)c2)c1=O)Nc1ccc(Oc2ccccc2)cc1 | inactive |
| O=C(Cn1c(=O)ccn(CCCCCOc2ccccc2)c1=O)Nc1ccc(Oc2ccccc2)cc1 | inactive |

tested on: Human alphaherpesvirus 2; assay: Antiviral activity against HSV2 Lyons; format: functional, organism-based; details: not given
Outline: (§3)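 Confluent cell monolayers in 96-well plates were inoculated with 100 CCID50 of virus together with varying compound concentrations. Cytopathicity was scored once it reached completion in untreated infected controls.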

| SMILES | inhibition |
| --- | --- |
| O=C(Cn1c(=O)ccn(CCCCCCCCOc2ccc(Br)cc2)c1=O)Nc1ccc(Oc2ccccc2)cc1 | inactive |
| O=C(Cn1c(=O)ccn(CCCCCOc2cccc(Br)c2)c1=O)Nc1ccc(Oc2ccccc2)cc1 | inactive |
| O=C(Cn1c(=O)ccn(CCCCCOc2ccccc2)c1=O)Nc1ccc(Oc2ccccc2)cc1 | inactive |

tested on: Human immunodeficiency virus 1; assay: Antiviral activity against HIV1 3B infected in human CEM cells assessed as reduction in virus- induced cytopathicity incubated for 4 to 5 days by microscopy based virus syncytium formation assay; format: functional, organism-based; details: CCRF-CEM
Outline: (§4)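 CEM cells at ~3 × 10^5 cells/mL, infected with 100 CCID50 of HIV per mL in the presence of compound dilutions. Incubated 4–5 days at 37 °C in humidified CO2. Syncytium (giant cell) formation scored by microscopy.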

| SMILES | inhibition |
| --- | --- |
| O=C(Cn1c(=O)ccn(CCCCCCCCOc2ccc(Br)cc2)c1=O)Nc1ccc(Oc2ccccc2)cc1 | inactive |
| O=C(Cn1c(=O)ccn(CCCCCOc2cccc(Br)c2)c1=O)Nc1ccc(Oc2ccccc2)cc1 | inactive |
| O=C(Cn1c(=O)ccn(CCCCCOc2ccccc2)c1=O)Nc1ccc(Oc2ccccc2)cc1 | inactive |

tested on: Human betaherpesvirus 5; assay: Antiviral activity against human cytomegalovirus AD169 infected in HEL cells assessed as reduction in viral plaque formation; format: functional, organism-based; details: Human betaherpesvirus 5, AD169, HEL
Outline: (§5)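 Confluent HEL fibroblasts were infected with 100 PFU of HCMV in the presence of varying compound concentrations. Plaques were counted once plaque formation was complete in untreated infected controls.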

| SMILES | EC50 [µM] |
| --- | --- |
| O=C(Cn1c(=O)ccn(CCCCCCCCOc2ccc(Br)cc2)c1=O)Nc1ccc(Oc2ccccc2)cc1 | < 0.032 |
| O=C(Cn1c(=O)ccn(CCCCCOc2cccc(Br)c2)c1=O)Nc1ccc(Oc2ccccc2)cc1 | 2 |
| O=C(Cn1c(=O)ccn(CCCCCOc2ccccc2)c1=O)Nc1ccc(Oc2ccccc2)cc1 | 3.6 |

tested on: Human immunodeficiency virus 2; assay: Antiviral activity against HIV2 ROD infected in human CEM cells assessed as reduction in virus- induced cytopathicity incubated for 4 to 5 days by microscopy based virus syncytium formation assay; format: functional, organism-based; details: ISOLATE ROD, CCRF-CEM; outline: as §4

| SMILES | inhibition |
| --- | --- |
| O=C(Cn1c(=O)ccn(CCCCCCCCOc2ccc(Br)cc2)c1=O)Nc1ccc(Oc2ccccc2)cc1 | inactive |
| O=C(Cn1c(=O)ccn(CCCCCOc2cccc(Br)c2)c1=O)Nc1ccc(Oc2ccccc2)cc1 | inactive |
| O=C(Cn1c(=O)ccn(CCCCCOc2ccccc2)c1=O)Nc1ccc(Oc2ccccc2)cc1 | inactive |

tested on: Human alphaherpesvirus 1; assay: Antiviral activity against HSV1 KOS; format: functional, organism-based; details: not given; outline: as §3

| SMILES | inhibition |
| --- | --- |
| O=C(Cn1c(=O)ccn(CCCCCCCCOc2ccc(Br)cc2)c1=O)Nc1ccc(Oc2ccccc2)cc1 | inactive |
| O=C(Cn1c(=O)ccn(CCCCCOc2cccc(Br)c2)c1=O)Nc1ccc(Oc2ccccc2)cc1 | inactive |
| O=C(Cn1c(=O)ccn(CCCCCOc2ccccc2)c1=O)Nc1ccc(Oc2ccccc2)cc1 | inactive |

tested on: Human betaherpesvirus 5; assay: Antiviral activity against human cytomegalovirus Davis infected in HEL cells assessed as reduction in viral plaque formation; format: functional, organism-based; details: Human betaherpesvirus 5, Davis; outline: as §5

| SMILES | EC50 [µM] |
| --- | --- |
| O=C(Cn1c(=O)ccn(CCCCCCCCOc2ccc(Br)cc2)c1=O)Nc1ccc(Oc2ccccc2)cc1 | < 0.032 |
| O=C(Cn1c(=O)ccn(CCCCCOc2cccc(Br)c2)c1=O)Nc1ccc(Oc2ccccc2)cc1 | 3.1 |
| O=C(Cn1c(=O)ccn(CCCCCOc2ccccc2)c1=O)Nc1ccc(Oc2ccccc2)cc1 | 4 |

tested on: Vaccinia virus; assay: Antiviral activity against Vaccinia virus Lederle; format: functional, organism-based; details: Orthopoxvirus vaccinia; outline: as §2

| SMILES | inhibition |
| --- | --- |
| O=C(Cn1c(=O)ccn(CCCCCCCCOc2ccc(Br)cc2)c1=O)Nc1ccc(Oc2ccccc2)cc1 | inactive |
| O=C(Cn1c(=O)ccn(CCCCCOc2cccc(Br)c2)c1=O)Nc1ccc(Oc2ccccc2)cc1 | inactive |
| O=C(Cn1c(=O)ccn(CCCCCOc2ccccc2)c1=O)Nc1ccc(Oc2ccccc2)cc1 | inactive |

tested on: Influenza A virus; assay: Antiviral activity against Influenza A virus H1N1; format: functional, organism-based; details: not given; outline: as §2

| SMILES | inhibition |
| --- | --- |
| O=C(Cn1c(=O)ccn(CCCCCCCCOc2ccc(Br)cc2)c1=O)Nc1ccc(Oc2ccccc2)cc1 | inactive |
| O=C(Cn1c(=O)ccn(CCCCCOc2cccc(Br)c2)c1=O)Nc1ccc(Oc2ccccc2)cc1 | inactive |
| O=C(Cn1c(=O)ccn(CCCCCOc2ccccc2)c1=O)Nc1ccc(Oc2ccccc2)cc1 | inactive |

tested on: Influenza A virus H3N2; assay: Antiviral activity against Influenza A virus H3N2; format: functional, organism-based; details: not given; outline: as §2

| SMILES | inhibition |
| --- | --- |
| O=C(Cn1c(=O)ccn(CCCCCCCCOc2ccc(Br)cc2)c1=O)Nc1ccc(Oc2ccccc2)cc1 | inactive |
| O=C(Cn1c(=O)ccn(CCCCCOc2cccc(Br)c2)c1=O)Nc1ccc(Oc2ccccc2)cc1 | inactive |
| O=C(Cn1c(=O)ccn(CCCCCOc2ccccc2)c1=O)Nc1ccc(Oc2ccccc2)cc1 | inactive |
